In ChEMBL document CHEMBL4706641, “Novel Carboline Fungal Histone Deacetylase (HDAC) Inhibitors for Combinational Treatment of Azole-Resistant Candidiasis” (J Med Chem, 2021):
Converted amounts (≈) assume the structure as drawn. The source made the active and inactive calls. The calls are words filed in the database; no cut-off is given here.

Experiments:
Candida albicans [1] = test: Synergistic antifungal activity against azole-resistant Candida albicans assessed as potentiation of ITC antifungal activity by measuring ITC incubated for 48 hrs in presence of fluconazole by checkerboard microdilution assay; format: functional
[Candida] auris = Synergistic antifungal activity against Candida auris assessed as potentiation of VRC antifungal activity by measuring VRC incubated for 48 hrs in presence of fluconazole by checkerboard microdilution assay; format: functional, organism-based; settings: Candidozyma auris
Nakaseomyces glabratus = test: Synergistic antifungal activity against Candida glabrata assessed as potentiation of VRC antifungal activity by measuring VRC incubated for 48 hrs in presence of fluconazole by checkerboard microdilution assay; format: functional, organism-based
Candida tropicalis = test: Synergistic antifungal activity against Candida tropicalis assessed as potentiation of VRC antifungal activity by measuring VRC incubated for 48 hrs in presence of fluconazole by checkerboard microdilution assay; format: functional, organism-based
Candida albicans [2] = test: Synergistic antifungal activity against Candida albicans 0304103 at 8 ug/ml incubated for 48 hrs in presence of 32 ug/ml fluconazole by microdilution assay; format: functional, organism-based; settings: dose 8.0 µg/ml
Candida albicans [3] = test: Synergistic antifungal activity against Candida albicans 0304103 assessed as potentiation of fluconazole antifungal activity incubated for 48 hrs in presence of fluconazole by checkerboard microdilution assay; format: functional, organism-based
How it was run: (§1)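 Checkerboard broth microdilution per CLSI M27-A3 (modified), clinical Candida isolates. Exponential cells in RPMI 1640 (MOPS-buffered) at 10³ cells/mL; fluconazole 0.25–64 μg/mL crossed with test compound 2–64 μg/mL (final). 48 h at 35 °C; OD630 read with background subtracted. MIC80 = 80% growth inhibition; FICI ≤0.5 synergy, >4 antagonism.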

Candida albicans [4] = test: Antifungal activity against Candida albicans 0304103 at 32 ug/ml incubated for 48 hrs by microdilution assay; format: functional, organism-based; settings: dose 32.0 µg/ml
Candida albicans [5] = test: Antifungal activity against Candida albicans 9884 incubated for 48 hrs by microdilution assay; format: functional; how it was run: as §1
Candida albicans [6] = test: Antifungal activity against Candida albicans 10061 incubated for 48 hrs by microdilution assay; format: functional; how it was run: as §1
Candida albicans [7] = test: Synergistic antifungal activity against Candida albicans 9172 incubated for 48 hrs in presence of fluconazole by microdilution assay; format: functional; how it was run: as §1
Candida albicans [8] = test: Synergistic antifungal activity against Candida albicans 9884 incubated for 48 hrs in presence of fluconazole by microdilution assay; format: functional; how it was run: as §1
Pichia kudriavzevii = test: Synergistic antifungal activity against Candida krusei 10153 incubated for 48 hrs in presence of fluconazole by microdilution assay; format: functional; how it was run: as §1
Candida albicans [9] = test: Synergistic antifungal activity against Candida albicans 9172 assessed as fluconazole MIC incubated for 48 hrs in presence of fluconazole by microdilution assay (reference value: fluconazole alone MIC = >[…] ug/ml); format: functional
Candida albicans [10] = test: Synergistic antifungal activity against Candida albicans 9172 assessed as potentiation of fluconazole antifungal activity by measuring FICI incubated for 48 hrs in presence of fluconazole by checkerboard microdilution assay; format: functional
How it was run: (§2)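 Checkerboard broth microdilution per CLSI M27-A3 (modified), clinical Candida isolates. 48 h at 35 °C; OD630 read with background subtracted. MIC80 = 80% growth inhibition; FICI ≤0.5 synergy, >4 antagonism.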

Candida albicans [11] = test: Synergistic antifungal activity against Candida albicans 9884 assessed as potentiation of fluconazole antifungal activity by measuring FICI incubated for 48 hrs in presence of fluconazole by checkerboard microdilution assay; format: functional; how it was run: as §2
Candida albicans [12] = test: Synergistic antifungal activity against Candida albicans 10061 assessed as potentiation of fluconazole antifungal activity by measuring FICI incubated for 48 hrs in presence of fluconazole by checkerboard microdilution assay; format: functional; how it was run: as §2
Candida albicans [13] = test: Synergistic antifungal activity against Candida albicans 4108 assessed as potentiation of fluconazole antifungal activity by measuring FICI incubated for 48 hrs in presence of fluconazole by checkerboard microdilution assay; format: functional
[14] = molecular target: Histone deacetylase (Homo sapiens) (UniProt Q13547+O15379+Q9UBN7+Q92769+Q9UQL6+Q8WUI4+Q9BY41+Q96DB2+P56524+Q9UKV0+Q969S8); test: Inhibition of HDAC in HUVEC using Boc-Lys(Ac)-AMC substrate incubated for 18 hrs by fluorescence based assay; format: protein assay
How it was run: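 Human total HDAC in whole HUVEC cells: about 15000 cells/well, 24 h at 37 °C/5% CO₂ before compound; then Boc-Lys(Ac)-AMC 33 μM, 37 °C 6 h, trypsin/Nonidet P-40 stop 2 h, fluorescence Ex 360/Em 460 nm. Inhibition relative to control after blank subtraction; three independent experiments.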

[15] = Toxicity in human L02 cells; format: cell-based
[16] = Toxicity in HUVEC in presence of fluconazole; format: cell-based; settings: human, HUVEC cells
Candida albicans [17] = test: Up-regulation of MDR1 mRNA expression in Candida albicans 0304103 at 32 ug/ml incubated for 24 hrs by RT-PCR analysis; format: functional; settings: dose 32.0 µg/ml
How it was run: (§3)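 Cells from a 1 × 10⁶ cells/mL starting suspension were split into DMSO control, FLC 32 μg/mL, test compound 32 μg/mL and combination (32 + 32 μg/mL) groups, then incubated 24 h at 35 °C in YEPD. Total RNA was extracted and reverse-transcribed. Real-time PCR ran 40 cycles (95 °C 5 s, 60 °C 34 s). Fold change was calculated by 2^−ΔΔCt against ACT1.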

Candida albicans [18] = test: Up-regulation of MDR1 mRNA expression in Candida albicans 0304103 at 32 ug/ml incubated for 24 hrs in presence of 32 ug/ml fluconazole by RT-PCR analysis; format: functional; settings: dose 32.0 µg/ml; how it was run: as §3
Candida albicans [19] = test: Inhibition of biofilm formation in Candida albicans 0304103 at 0.12 to 64 ug/ml incubated for 24 hrs by XTT reduction assay; format: functional, organism-based; settings: dose 0.12-64 µg/ml
How it was run: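 C. albicans 0304103 at 1.0 × 10⁶ CFU/mL in RPMI 1640 allowed to adhere 90 min at 37 °C, washed with PBS, then fresh medium with fluconazole 2–32 μg/mL and/or compound 0.12–64 μg/mL added; 24 h at 37 °C. Biofilm metabolic activity by XTT reduction, OD490. Three independent experiments.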

Candida albicans [20] = test: Antifungal activity against Candida albicans 0304103 infected in ICR mouse model of candidiasis assessed as reduction in kidney fungal burden at 10 mg/kg, ip dosed 24 hrs post infection and measured after 5 days; format: functional, organism-based; settings: time 5.0 day
Candida albicans [21] = test: (§4) Antifungal activity against Candida albicans 0304103 infected in ICR mouse model of candidiasis assessed as reduction in fungal invasion by measuring clusters of fungal infiltration in renal pelvis/medulla at 10 mg/kg, ip dosed 24 hrs post infection and co-treated with 1 mg/kg, ip fluconazole and measured after 5 days by H and E staining based microscopical analysis; format: functional, organism-based; settings: time 5.0 day
How it was run: (§5)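 Two ICR mice per group, infected and treated as in the kidney burden model (IV 5 × 10⁵ C. albicans 0304103; IP compound 10 mg/kg, fluconazole 1 mg/kg, or combination, 5 days). Kidneys fixed in 4% paraformaldehyde, paraffin-embedded, 4 μm sections, H&E stained, examined at 40× and 200×.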

Candida albicans [22] = test: as §4, with “morphological changes” for “fungal invasion by measuring clusters”, “budded-to-hyphal transition” for “fungal infiltration in renal pelvis/medulla”; format: functional, organism-based; settings: time 5.0 day; how it was run: as §5

For `O=C(Cc1ccc(OCCCn2c3c(c4cccc(Cl)c42)CCNC3)cc1)NO`, the “fractional inhibitory concentration index (FICI)” value (Candida albicans [1]) was 0.035, the Activity ([Candida] auris) was “Active” and the Activity (Nakaseomyces glabratus) was “Active”. The Activity (Candida tropicalis) was “Active”, the Activity (Candida albicans [2]) was “inactive” and the Activity (Candida albicans [3]) was “Dose-dependent effect”. The Activity (Candida albicans [4]) was “inactive”, the MIC80 (Candida albicans [5]) was 64 µg/mL (≈ 155 µM) and the MIC80 (Candida albicans [6]) was over 64 µg/mL. For the same compound, the MIC80 (Candida albicans [7]) was 2 µg/mL, the MIC80 (Candida albicans [8]) was 2 µg/mL and the MIC80 (Pichia kudriavzevii) was 8 µg/mL. The MIC80 (Candida albicans [9]) was 0.5 µg/mL, the “fractional inhibitory concentration index (FICI)” value (Candida albicans [10]) was 0.039 and the “fractional inhibitory concentration index (FICI)” value (Candida albicans [11]) was 0.039. The “fractional inhibitory concentration index (FICI)” value (Candida albicans [12]) was 0.062, the “fractional inhibitory concentration index (FICI)” value (Candida albicans [13]) was 0.035 and the inhibition [14] was “inactive”. The IC50 [15] was 11.5 µM, the IC50 [16] was 12.2 µM and the Activity (Candida albicans [17]) was “Active”. The fold change (FC) (Candida albicans [18]) was 8, the inhibition (Candida albicans [19]) was “inactive” and the Activity (Candida albicans [20]) was “inactive”. For the same compound, the Activity (Candida albicans [21]) was “Active” and the Activity (Candida albicans [22]) was “Active”.
